This is an account of results in paper PMC10269403 (Journal of medicinal chemistry, 2023).

Values joined by “and” are separate entries in the source; they are usually repeats but may differ in a detail not shown here. Equal values may be shown once. “Also recorded” adds a separate entry of the source. Read-outs that look alike come from different tables or passages of the source. A value given as a limit tells only on which side of the number the result lay.

The target of data set [1] is HIV reverse transcriptase (Human immunodeficiency virus type 1 group M subtype B, UniProt P03366). The data set can be described thus: HIV RT inhibition, fluorescent EnzChek/PicoGreen assay. The format is biochemical, HIV-1.
Another data set concerns HIV-1 IIIB virus. The data set can be described thus: Inhibition of wild-type HIV-1. The format is cell-based.
Data set [2] deals with HIV-1 IIIB (A17 variant) virus. The data set can be described thus: microbe, parasite or virus in culture. The format is cell-based. The note with it: for EC50: Human immunodeficiency virus 1, IIIB, TZM-bl.
Data set [3] has as its system primary mouse neurons. The data set can be described thus: Neuronal toxicity by MAP-2 staining in primary mouse neurons. The note with it: for TC50 (µM) Relative MAP-2 Area / TC50 (µM) Relative MAP-2 intensity: 48 hr, 0.1 to 10,000 nM, ±SD; for estimated TC10: primary neurons, discussion. The format is cell-based.
Data set [4] in a line: Cytotoxicity in TZM-bl cells. The format is cell-based. The note with it: human.
A further data set relates to HIV-RT. The note with it: substituted pyridinones; cited from earlier work.
The subject of the next data set is TZM-bl cells. The data set can be described thus: Cytotoxicity in TZM-bl cells. The format is cell-based.
The conditions of data set [5]: cited from earlier work.
The test system of data set [6] is primary mouse neurons. The data set can be described thus: Calcium imaging in primary mouse neuron cultures. The note with it: 1 µM. The format is cell-based. The essentials:
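Primary mouse cortex/hippocampus cultures were seeded at 20,000 cells/cm2 on poly-D-lysine coverslips in Neurobasal Plus/B27 Plus/Glutamax (>95% neurons by day 4). At 14–18 days in vitro, neurons were loaded with Fluo-4 AM (2 µM) in aCSF (NaCl 137, KCl 5.0, CaCl2 2.3, MgCl2 1.3, glucose 20 mM). Average spikes were scored in acute and delayed phases plus a summation average, versus matched controls. Statistics: Brown-Forsythe/Welch ANOVA with Dunnett's T3.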

The target in the next data set is hERG (Homo sapiens, UniProt Q12809). The note with it: cited from earlier work.
The test system of another data set is HIV. The note with it: cited from earlier work.
Data set [7] in a line: Metabolic stability in human liver microsomes. The format is in vitro ADME.
A further data set can be described thus: Protein binding. The format is in vitro ADME.
For a further data set, the system named is Caco-2 cells. The data set can be described thus: Efflux in Caco-2 cells. The format is in vitro ADME.
For the next data set, the system named is Y181C HIV mutant. The data set can be described thus: Inhibition of NNRTI-resistant Y181C mutant in TZM-bl cells. The note with it: 0.05–500 nM. The format is cell-based, HIV-1.
The subject of a further data set is L100I/K103N HIV mutant. The data set can be described thus: Inhibition of NNRTI-resistant L100I/K103N mutant in TZM-bl cells. The format is cell-based, HIV-1. The note with it: 0.05–500 nM.
A further data set concerns K103N HIV mutant. The data set can be described thus: Inhibition of NNRTI-resistant K103N mutant in TZM-bl cells. The format is cell-based, HIV-1. The note with it: 0.05–500 nM.
A further data set can be described thus: Solubility. The format is physicochemical.
For another data set, the system named is Balb/C male mice. The data set can be described thus: In vivo acute toxicity study. The note with it: 2000 mg/kg single oral dose, 14 days.
Data set [8] in a line: Metabolic stability in mouse liver microsomes. The format is in vitro ADME.
Data set [9] in a line: Single-dose pharmacokinetics in mice. The note with it: mouse.
In the next data set the test system is Balb/C mice. The data set can be described thus: In vivo subacute toxicity study. The note with it: 30 days.
[10] abbreviates: Human immunodeficiency virus 1, IIIB, TZM-bl, read-out: WT EC50 (nM).

hERG, sequence (Q12809 whole entry): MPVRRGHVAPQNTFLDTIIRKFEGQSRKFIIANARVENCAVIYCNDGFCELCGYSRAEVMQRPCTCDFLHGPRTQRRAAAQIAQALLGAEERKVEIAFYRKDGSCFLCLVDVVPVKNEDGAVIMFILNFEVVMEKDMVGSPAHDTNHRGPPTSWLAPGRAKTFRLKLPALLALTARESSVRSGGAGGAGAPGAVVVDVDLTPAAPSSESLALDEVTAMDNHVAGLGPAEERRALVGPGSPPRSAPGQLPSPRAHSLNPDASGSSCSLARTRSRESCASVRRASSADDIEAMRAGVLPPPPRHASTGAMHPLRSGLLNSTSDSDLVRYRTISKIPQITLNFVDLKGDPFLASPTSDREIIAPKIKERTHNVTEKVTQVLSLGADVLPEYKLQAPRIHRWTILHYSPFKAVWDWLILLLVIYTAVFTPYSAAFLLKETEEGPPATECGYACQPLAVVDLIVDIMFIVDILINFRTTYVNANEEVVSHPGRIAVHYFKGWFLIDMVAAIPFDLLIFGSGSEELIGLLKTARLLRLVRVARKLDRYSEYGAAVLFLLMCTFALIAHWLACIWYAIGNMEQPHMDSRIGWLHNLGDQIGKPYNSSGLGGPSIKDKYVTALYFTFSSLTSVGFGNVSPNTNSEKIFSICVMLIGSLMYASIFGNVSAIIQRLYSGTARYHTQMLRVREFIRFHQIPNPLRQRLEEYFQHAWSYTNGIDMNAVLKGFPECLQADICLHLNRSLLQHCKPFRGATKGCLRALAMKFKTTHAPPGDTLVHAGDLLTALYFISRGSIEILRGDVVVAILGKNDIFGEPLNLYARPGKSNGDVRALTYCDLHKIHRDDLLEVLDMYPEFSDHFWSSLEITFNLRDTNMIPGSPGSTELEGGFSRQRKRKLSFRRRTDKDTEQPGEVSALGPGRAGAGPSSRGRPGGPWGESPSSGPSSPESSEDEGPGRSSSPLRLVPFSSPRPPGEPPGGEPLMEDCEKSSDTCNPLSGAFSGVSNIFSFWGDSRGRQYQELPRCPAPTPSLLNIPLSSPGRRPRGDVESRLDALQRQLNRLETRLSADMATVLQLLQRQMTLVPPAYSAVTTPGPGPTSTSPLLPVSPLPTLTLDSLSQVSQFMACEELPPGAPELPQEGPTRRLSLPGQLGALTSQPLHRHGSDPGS

As for `N#Cc1ccc2c(S(=O)(=O)n3nc(Nc4ccc(C#N)c(C#N)c4)nc3N)cccc2c1` [compound 12126055, 4-[[5-amino-1-[(6-cyano-1-naphthyl)sulfonyl]-1,2,4-triazol-3-yl]amino]phthalonitrile], the EC50 in data set [1] is 350 ± 130 nM; in the data set with HIV-1 IIIB virus (setting [10]), 0.21 ± 0.01 nM; in [2] (read-out: A17 EC50 (nM)), 49 ± 9.5 nM. Also, in the data set with primary mouse neurons [3], the “TC50 (µM) Relative MAP-2 Area” value is reported as 48 ± 86 µM. Moreover, in the data set with primary mouse neurons [3], the “TC50 (µM) Relative MAP-2 intensity” value is 50 ± 140 µM. In addition, the midpoint of cytotoxicity in [4], the CC50 at 48 h, lay at 28000 ± 66000 nM.
For `Cn1c(Cn2ccc(C(F)(F)F)c(Oc3cc(Cl)cc(C#N)c3)c2=O)n[nH]c1=O` [Doravirine, doravirine], the IC50 with HIV-RT was 11 nM.
For `N#Cc1ccc(Nc2nc(N)n(S(=O)(=O)c3cccc4cc(C#N)ccc34)n2)cc1` [compound 11726152, 5-[[5-amino-3-(4-cyanoanilino)-1,2,4-triazol-1-yl]sulfonyl]naphthalene-2-carbonitrile], the results for the EC50 (in data set [1]; in the data set on HIV-1 IIIB virus (setting [10]); in data set [2] (read-out: A17 EC50 (nM))) were 700 ± 220 nM, 0.35 ± 0.05 nM and 49 ± 7.8 nM, respectively. For the same compound, the “TC50 (µM) Relative MAP-2 Area” value in the data set on primary mouse neurons [3] stood at 1.2 ± 0.6 µM. The “TC50 (µM) Relative MAP-2 intensity” value in the data set with primary mouse neurons [3] was determined as 1.0 ± 0.5 µM. For the same compound, the “Safety Index” value in the data set with primary mouse neurons [3] (TC10/(100*EC50), relative MAP-2 area) is 1.6.
In [1], `Nc1nc(Nc2ccc(Cl)cc2)nn1S(=O)(=O)c1ccc2ccccc2c1` [compound 11626007, N^3-(4-chlorophenyl)-1-(2-naphthylsulfonyl)-1,2,4-triazole-3,5-diamine] displayed an EC50 of 280 ± 100 nM. Further, in data set [2] (TZM-bl cells, early screening), the “inhibition of A17 mutant (in words)” value is reported as “No appreciable inhibition”. Besides, in the data set on primary mouse neurons [3], the “TC50 (µM) Relative MAP-2 Area” value was 34 ± 46 µM and the “TC50 (µM) Relative MAP-2 intensity” value worked out at 23 ± 18 µM. Moreover, the “toxicity in MTS assay (in words)” value in the data set with TZM-bl cells is recorded as “No observable toxicity”.
For `N#Cc1ccc2c(S(=O)(=O)n3nc(Nc4ccc(C#N)c(Cl)c4)nc3N)cccc2c1` [compound 11826116, 5-[[5-amino-3-(3-chloro-4-cyano-anilino)-1,2,4-triazol-1-yl]sulfonyl]naphthalene-2-carbonitrile], the EC50 in the data set with HIV-1 IIIB virus (setting [10]) turned out to be 0.34 ± 0.04 nM; in data set [2] (read-out: A17 EC50 (nM)), 25 ± 6.6 nM.
On to `O=C1Nc2ccc(Cl)cc2[C@@](C#CC2CC2)(C(F)(F)F)O1` [EFV, efavirenz], for which the plasma levels in data set [5] (human, in vivo) is 3170 to 12670 nM. In addition, in the data set with primary mouse neurons [6], the “calcium accumulation, delayed phase (in words)” value is given as “pronounced increase” and the “calcium spiking frequency, acute phase (in words)” value is recorded as “acute suppression”. For the same compound, the “estimated TC10” value in the data set with primary mouse neurons [3] is recorded as 70 nM.
For the compound `N#Cc1ccc(Nc2nc(N)n(S(=O)(=O)c3c(Cl)nc4sccn34)n2)cc1` [compound 11926331, 4-[[5-amino-1-(6-chloroimidazo[2,1-b]thiazol-5-yl)sulfonyl-1,2,4-triazol-3-yl]amino]-benzonitrile], the “RT activity (in words)” value in data set [1] (Table S1) was “excellent”. The “whole cell virus activity (in words)” value with HIV-1 IIIB virus (Table S1) is recorded as “excellent”.
On to `Cc1cc(/C=C/C#N)cc(C)c1Nc1ccnc(Nc2ccc(C#N)cc2)n1` [RPV, rilpivirine], for which the EC50 in data set [1] came to 160 ± 60 nM; in the data set on HIV-1 IIIB virus (setting [10]) it was 0.35 ± 0.03 nM; in [2] (read-out: A17 EC50 (nM)) it was 2.5 ± 1.9 nM. In data set [5], the “recorded CSF concentrations” value is “up to 2.9 ng/ml and ≤ 7.9 nM”. In addition, the “calcium spiking frequency, acute phase (in words)” value with primary mouse neurons [6] is “acute suppression”. Besides, the “estimated TC10” value in the data set with primary mouse neurons [3] was 600 to 930 nM. Moreover, the “concentration shown to inhibit hERG in vitro” value on hERG is 300 nM. Besides, in the data set with HIV, the “proposed plasma target concentration (protein binding-adjusted EC90)” value was 0.0121 µg/mL. Moreover, the EC90 in the data set with HIV (read-out: proposed plasma target concentration (protein binding-adjusted EC90)) was 33 nM.
On to `N#C/C=C/c1ccc2c(S(=O)(=O)n3nc(Nc4ccc(C#N)c(Cl)c4)nc3N)cccc2c1` [compound 12126065, 4-[[5-amino-1-[[6-[(E)-2-cyanovinyl]-1-naphthyl]sulfonyl]-1,2,4-triazol-3-yl]amino]-2-chloro-benzonitrile], for which the EC50 came to 230 ± 70 nM in data set [1]; 0.24 nM in the data set on HIV-1 IIIB virus (Human immunodeficiency virus 1, IIIB, TZM, read-out: EC50 against wild-type HIV-1 in TZM cells); 0.263 nM in the data set on HIV-1 IIIB virus (Human immunodeficiency virus 1, IIIB, TZM-bl, read-out: EC50 (TZM, WT)); 0.47 ± 0.05 nM with HIV-1 IIIB virus (setting [10]); 3.4 ± 1.1 nM in data set [2] (read-out: A17 EC50 (nM)); 1.33 ± 0.16 nM in data set [2] (read-out: EC50 against K103N/Y181C double mutant). The “metabolic stability (in words)” value in [7] and in data set [8] was “good” throughout. Further, the “protein binding (in words)” value in “Protein binding” was “high”. For the same compound, the “efflux in Caco-2 cells (in words)” value in the data set on Caco-2 cells is “no indication of efflux”. Also, in the data set with Y181C HIV mutant, the “activity against Y181C mutant (in words)” value was “retained activity”. The “activity against L100I/K103N mutant (in words)” value in the data set with L100I/K103N HIV mutant is listed as “not drastically mitigated; also recorded: retained activity”. In addition, the “activity against K103N mutant (in words)” value in the data set with K103N HIV mutant was “retained activity”. Besides, the “solubility (in words)” value in “Solubility” was “poor”. The “acute toxicity (in words)” value with Balb/C male mice is given as “no in vivo acute or subacute toxicity; also recorded: No visible signs of intoxication”. In addition, the EC90 in the data set with HIV-1 IIIB virus (Human immunodeficiency virus 1, IIIB, TZM-bl, read-out: estimated EC90) is 19 nM. Moreover, in the data set with primary mouse neurons [3], the “TC50 (µM) Relative MAP-2 Area” value came out at 100 ± 410 µM. Besides, the “TC50 (µM) Relative MAP-2 intensity” value in the data set with primary mouse neurons [3] is >10 µM. Further, the “Estimated TC10 (µM) Relative MAP-2 Intensity” value with primary mouse neurons [3] (concentration of 10% loss of MAP-2) was >10 µM. The “50% toxicity concentration (TC50)” value in the data set on primary mouse neurons [3] (mouse neurons, as stated in abstract) is > 100000 nM. The “neurotoxicity in mouse neurons (in words)” value in the data set on primary mouse neurons [3] (up to 10 µM) is on record as “minimal neurotoxicity”. The compound also gave a half-life in [9] (male, Balb/C, plasma, po, 250 mg/kg) of 7.7 ± 1.57 h. Besides, the “in vivo brain penetration (in words)” value in [9] (in vivo) is “good”. For the same compound, the “aspartate aminotransferase activity versus control (in words)” value with Balb/C mice (250 mg/kg group only) was “reduced aspartate aminotransferase activity”. Further, the “subacute toxicity (in words)” value with Balb/C mice (25 and 250 mg/kg daily) is on record as “no in vivo acute or subacute toxicity”.
Turning to `CO[P@](=O)(c1cc(C)cc(/C=C/C#N)c1)c1c(C(N)=O)[nH]c2ccc(Cl)cc12` [IDX899], the EC50 in the data set on HIV (aryl-phospho-indole) is 1 nM.
